PubChem BioAssay AID493070 (Broad Institute, 2011)
Activity calls are given as the source filed them.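 The calls were made as follows: active = growth signal loss with fitted half-maximal concentration up to ten times the top valid dose; inconclusive = flat curve with 30 to 70% inhibition, or poor fit; inactive = the rest, including opposite-direction effects.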

Assay: C. albicans CaCi-2 growth inhibition, compound alone, dose response, counter-screen, Alamar Blue fluorescence, dry powder, set 5 (AID 493070)
Settings: 48 h; series mostly up to 26 µM
Outline: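 Material: fluconazole-resistant clinical Candida albicans isolate CaCi-2, fluconazole-free counterscreen; Dosing: pinned compound; Incubation: 48 h growth at 37 °C, 2 h dye step; Signal: Alamar Blue fluorescence, Ex 544/Em 590 nm; Read-out: fungal growth from Alamar Blue RFU, signal loss indicating broad toxicity.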

| SMILES | outcome |
| --- | --- |
| O=C(Cn1c2ccccc2c2nc3n(c(=O)c21)CCS3)N1CCCC1 | inactive |
| CC1CCN(C(=O)Cn2c3ccccc3c3nc4n(c(=O)c32)CCCS4)CC1 | inactive |
| O=C(Cn1c2ccccc2c2nc3n(c(=O)c21)CCS3)N1CCCCC1 | inactive |
| O=C(Cn1c2ccccc2c2nc3n(c(=O)c21)CCCS3)c1ccc(F)cc1 | inactive |
| O=C(Cn1c2ccc(F)cc2c2nc3n(c(=O)c21)CCS3)N1CCCCC1 | inactive |
| CC1CCN(C(=O)Cn2c3ccc(F)cc3c3nc4n(c(=O)c32)CCCS4)CC1 | inactive |
| O=C(Cn1c2ccc(F)cc2c2nc3n(c(=O)c21)CCS3)N1CCCCCC1 | inactive |
